Reference: ChEMBL document CHEMBL2331396, “Exploration of 1-(3-chloro-4-(4-oxo-4H-chromen-2-yl)phenyl)-3-phenylurea derivatives as selective dual inhibitors of Raf1 and JNK1 kinases for anti-tumor treatment” (Bioorg Med Chem, 2013)
Blank lines part the entries; values can stand above or below the molecule they belong to. Calls of active or inactive are those of the source. No cut-off for these calls is given here.

Legend:
[1] = test system: HepG2; test: Induction of human HepG2 cells assessed as late apoptotic cells at 10 uM measured after 24 hrs by Annexin VFITC/PI assay; type: functional
[2] = test system: HepG2; test: Cell cycle arrest in human HepG2 cells assessed as cells at G0/G1 phase at 10 uM measured after 24 hrs by flow cytometric analysis; type: functional
[3] = molecular target: RAF proto-oncogene serine/threonine-protein kinase (Homo sapiens) (UniProt P04049); test: Inhibition of Raf1 in human HepG2 cells assessed as ERK1/2 phosphorylation at 10 uM measured after 2 hrs by Western blot analysis; type: cell-based; details: in the assay text read “4 hrs” for “2 hrs”
RAF proto-oncogene serine/threonine-protein kinase (Homo sapiens), sequence (P04049 whole entry): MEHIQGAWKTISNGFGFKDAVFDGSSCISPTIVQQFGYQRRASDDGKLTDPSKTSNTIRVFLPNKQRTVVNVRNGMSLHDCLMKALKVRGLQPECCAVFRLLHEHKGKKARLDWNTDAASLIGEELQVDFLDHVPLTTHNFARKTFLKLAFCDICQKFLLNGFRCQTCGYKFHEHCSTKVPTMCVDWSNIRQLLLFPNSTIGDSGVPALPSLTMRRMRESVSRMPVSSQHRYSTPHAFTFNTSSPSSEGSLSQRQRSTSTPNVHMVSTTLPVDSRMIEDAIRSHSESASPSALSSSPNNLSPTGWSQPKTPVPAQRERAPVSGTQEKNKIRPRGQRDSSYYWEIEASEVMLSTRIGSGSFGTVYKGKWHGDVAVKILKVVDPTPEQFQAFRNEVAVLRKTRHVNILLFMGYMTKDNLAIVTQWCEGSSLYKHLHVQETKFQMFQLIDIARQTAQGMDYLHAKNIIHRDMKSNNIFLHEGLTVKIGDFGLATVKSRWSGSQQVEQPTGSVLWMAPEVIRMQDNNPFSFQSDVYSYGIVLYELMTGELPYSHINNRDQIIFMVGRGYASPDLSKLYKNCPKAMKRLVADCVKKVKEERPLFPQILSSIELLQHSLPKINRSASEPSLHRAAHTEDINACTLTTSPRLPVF
Summary of the method: (§1)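 Cells were lysed on ice for 50 min in HEPES pH 7.9/KCl/EDTA/NP-40 buffer with Na₃VO₄, NaF and protease inhibitors. Protein was quantified by Coomassie, run on 15% SDS-PAGE and transferred to PVDF. Membranes were blocked in 5% milk for 2 h and probed with total/phospho ERK1/2 or c-Jun antibodies for 2 h at room temperature. Detection was by HRP secondary antibody and chemiluminescence.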

[4] = molecular target: RAF proto-oncogene serine/threonine-protein kinase (Homo sapiens) (UniProt P04049); test: Inhibition of Raf1 (unknown origin) at 50 uM
Summary of the method: (§2)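 Kinase-Glo Plus luminescent assay. Enzyme, substrate, ATP and compound were mixed in 25 mM HEPES pH 7.4 with 10 mM MgCl₂ and incubated 1 h at 30 °C. The reaction was stopped with an equal volume of Kinase-Glo Plus reagent. Luminescence reflects remaining ATP, inversely related to kinase activity, and is reported as percent inhibition at a single concentration.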

[5] = test system: HepG2; test: Cell cycle arrest in human HepG2 cells assessed as cells at G2+M phase at 10 uM measured after 24 hrs by flow cytometric analysis; type: functional
[6] = test system: HepG2; test: Cell cycle arrest in human HepG2 cells assessed as cells at G0/G1 phase at 10 uM measured after 36 hrs by flow cytometric analysis; type: functional
[7] = test system: A549; test: Antiproliferative activity against human A549 cells assessed as growth inhibition measured after 48 hrs by MTT assay; type: functional, cell-based; details: A549, 48 h
Summary of the method: (§3)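 Compounds dissolved in DMSO and diluted in medium to final 0.5–50 µM (final DMSO <1%). Cells were grown in DMEM with 10% FBS, penicillin and streptomycin at 37 °C, 5% CO₂. They were seeded at 5 × 10⁵ cells/mL, incubated 24 h, then treated in triplicate per concentration for 48 h. MTT was added for 4 h, formazan dissolved in DMSO, absorbance read at 495 nm, and IC50 derived.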

[8] = molecular target: Mitogen-activated protein kinase 8 (Homo sapiens) (UniProt P45983); test: Inhibition of JNK1 in human HepG2 cells assessed as inhibition of methyl methane sulfonate-induced c-Jun phosphorylation at 100 uM measured after 2 hrs by Western blot analysis; type: cell-based; summary of the method: as §1
Mitogen-activated protein kinase 8 (Homo sapiens), sequence (P45983 whole entry): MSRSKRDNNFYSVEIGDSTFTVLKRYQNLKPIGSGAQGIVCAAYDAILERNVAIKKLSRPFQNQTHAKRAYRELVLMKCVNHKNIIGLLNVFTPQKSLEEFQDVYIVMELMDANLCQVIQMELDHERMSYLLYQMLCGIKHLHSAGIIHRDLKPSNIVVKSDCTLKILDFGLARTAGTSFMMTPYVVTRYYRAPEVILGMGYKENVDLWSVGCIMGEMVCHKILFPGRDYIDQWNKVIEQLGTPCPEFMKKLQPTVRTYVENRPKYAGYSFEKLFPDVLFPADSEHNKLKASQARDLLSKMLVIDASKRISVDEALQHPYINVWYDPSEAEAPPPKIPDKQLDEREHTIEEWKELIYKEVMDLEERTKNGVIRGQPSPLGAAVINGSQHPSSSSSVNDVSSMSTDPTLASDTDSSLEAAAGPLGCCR

[9] = test system: HepG2; test: Induction of human HepG2 cells assessed as early apoptotic cells at 10 uM measured after 24 hrs by Annexin VFITC/PI assay; type: functional
[10] = test system: HepG2; test: Cell cycle arrest in human HepG2 cells assessed as cells at G2+M phase at 10 uM measured after 48 hrs by flow cytometric analysis; type: functional
[11] = molecular target: Mitogen-activated protein kinase 8 (Homo sapiens) (UniProt P45983); test: Inhibition of JNK1 (unknown origin) at 50 uM
Summary of the method: (§4)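 Luminescent Kinase-Glo Plus assay. Enzyme, substrate, ATP and compound were mixed in pH 7.4 buffer containing 25 mM HEPES and 10 mM MgCl2, then incubated at 30 °C for 1 h. An equal volume of Kinase-Glo Plus reagent stopped the reaction before luminescence was read. Signal tracks remaining ATP and runs inversely to kinase activity; results are given as percent inhibition.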

[12] = test system: HCT-116; test: Antiproliferative activity against human HCT116 cells assessed as growth inhibition measured after 48 hrs by MTT assay; type: functional, cell-based; details: HCT-116, 48 h; summary of the method: as §3
[13] = molecular target: Mitogen-activated protein kinase 14 (Homo sapiens) (UniProt Q16539); test: Inhibition of p38-alpha (unknown origin) at 50 uM; summary of the method: as §2
Mitogen-activated protein kinase 14 (Homo sapiens), sequence (Q16539 whole entry): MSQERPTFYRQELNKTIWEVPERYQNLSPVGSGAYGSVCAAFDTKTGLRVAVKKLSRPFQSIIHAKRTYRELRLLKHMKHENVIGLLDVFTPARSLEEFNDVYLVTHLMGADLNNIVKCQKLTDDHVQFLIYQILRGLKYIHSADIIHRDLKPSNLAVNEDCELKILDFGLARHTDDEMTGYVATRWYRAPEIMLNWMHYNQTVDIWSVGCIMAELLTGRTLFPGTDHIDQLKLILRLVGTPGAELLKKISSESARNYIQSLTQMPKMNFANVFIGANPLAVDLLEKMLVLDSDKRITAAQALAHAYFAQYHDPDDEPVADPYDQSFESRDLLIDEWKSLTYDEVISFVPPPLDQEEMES

[14] = test system: HepG2; test: Antiproliferative activity against human HepG2 cells assessed as growth inhibition measured after 48 hrs by MTT assay; type: functional, cell-based; details: HepG2, 48 h; summary of the method: as §3
[15] = test system: HepG2; test: Cell cycle arrest in human HepG2 cells assessed as cells at G0/G1 phase at 10 uM measured after 48 hrs by flow cytometric analysis; type: functional
[16] = test system: HepG2; test: Cell cycle arrest in human HepG2 cells assessed as cells at G0/G1 phase at 10 uM measured after 12 hrs by flow cytometric analysis; type: functional
[17] = test system: HepG2; test: Cell cycle arrest in human HepG2 cells assessed as cells at G2+M phase at 10 uM measured after 36 hrs by flow cytometric analysis; type: functional
[18] = test system: HepG2; test: Cell cycle arrest in human HepG2 cells assessed as cells at S phase at 10 uM measured after 48 hrs by flow cytometric analysis; type: functional
[19] = test system: HepG2; test: Induction of human HepG2 cells assessed as early apoptotic cells at 10 uM measured after 12 hrs by Annexin VFITC/PI assay; type: functional
[20] = test system: HepG2; test: Cell cycle arrest in human HepG2 cells assessed as cells at G2+M phase at 10 uM measured after 12 hrs by flow cytometric analysis; type: functional
[21] = Cytotoxicity against human HL7702 cells assessed as inhibition rate at 50 uM measured after 48 hrs by MTT assay; type: cell-based, L02; details: read-out: INH
Summary of the method: (§5)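 Normal liver cells were grown in DMEM with 10% FBS plus penicillin/streptomycin at 37 °C, 5% CO₂. They were seeded at 5 × 10⁵ cells/mL and incubated 24 h. Compounds from DMSO stock were added at final 50 or 100 µM (DMSO <1%), in triplicate, for 48 h. MTT was added for 4 h, formazan dissolved in DMSO, A495 read, and inhibition rate calculated.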

[22] = Cytotoxicity against human QSG7701 cells assessed as inhibition rate at 50 uM measured after 48 hrs by MTT assay; type: cell-based; details: read-out: INH; summary of the method: as §5
[23] = test system: HepG2; test: Induction of human HepG2 cells assessed as early apoptotic cells at 10 uM measured after 48 hrs by Annexin VFITC/PI assay; type: functional
[24] = test system: HepG2; test: Cell cycle arrest in human HepG2 cells assessed as cells at S phase at 10 uM measured after 36 hrs by flow cytometric analysis; type: functional
[25] = test system: HepG2; test: Cell cycle arrest in human HepG2 cells assessed as cells at S phase at 10 uM measured after 12 hrs by flow cytometric analysis; type: functional
[26] = test system: HepG2; test: Induction of human HepG2 cells assessed as late apoptotic cells at 10 uM measured after 48 hrs by Annexin VFITC/PI assay; type: functional
[27] = test system: HepG2; test: Cell cycle arrest in human HepG2 cells assessed as cells at S phase at 10 uM measured after 24 hrs by flow cytometric analysis; type: functional
[28] = Cytotoxicity against human HL7702 cells assessed as inhibition rate at 100 uM measured after 48 hrs by MTT assay; type: cell-based, L02; details: read-out: INH; summary of the method: as §5
[29] = test system: HepG2; test: Induction of human HepG2 cells assessed as late apoptotic cells at 10 uM measured after 36 hrs by Annexin VFITC/PI assay; type: functional
[30] = molecular target: Mitogen-activated protein kinase 8 (Homo sapiens) (UniProt P45983); test: Inhibition of JNK1 in human HepG2 cells assessed as c-Jun phosphorylation at 10 uM measured after 2 hrs by Western blot analysis; type: cell-based; summary of the method: as §1
[31] = Cytotoxicity against human QSG7701 cells assessed as inhibition rate at 100 uM measured after 48 hrs by MTT assay; type: cell-based; details: read-out: INH; summary of the method: as §5
[32] = molecular target: Mitogen-activated protein kinase 1 (Homo sapiens) (UniProt P28482); details: at 50 µM
Mitogen-activated protein kinase 1 (Homo sapiens), sequence (P28482 whole entry): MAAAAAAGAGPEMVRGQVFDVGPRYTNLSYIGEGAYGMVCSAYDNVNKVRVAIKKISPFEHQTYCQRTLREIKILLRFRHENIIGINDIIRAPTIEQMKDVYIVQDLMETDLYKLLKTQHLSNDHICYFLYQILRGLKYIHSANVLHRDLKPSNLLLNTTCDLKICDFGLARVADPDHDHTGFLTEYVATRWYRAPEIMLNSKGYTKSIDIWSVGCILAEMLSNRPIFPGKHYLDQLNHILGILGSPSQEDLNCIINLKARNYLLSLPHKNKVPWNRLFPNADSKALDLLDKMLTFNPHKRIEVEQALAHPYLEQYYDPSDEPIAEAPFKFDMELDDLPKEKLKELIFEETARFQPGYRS

[33] = test system: HepG2; test: Induction of human HepG2 cells assessed as late apoptotic cells at 10 uM measured after 12 hrs by Annexin VFITC/PI assay; type: functional
[34] = molecular target: Mitogen-activated protein kinase 3 (Homo sapiens) (UniProt P27361); test: Inhibition of ERK1 (unknown origin) at 50 uM; summary of the method: as §4
Mitogen-activated protein kinase 3 (Homo sapiens), sequence (P27361 whole entry): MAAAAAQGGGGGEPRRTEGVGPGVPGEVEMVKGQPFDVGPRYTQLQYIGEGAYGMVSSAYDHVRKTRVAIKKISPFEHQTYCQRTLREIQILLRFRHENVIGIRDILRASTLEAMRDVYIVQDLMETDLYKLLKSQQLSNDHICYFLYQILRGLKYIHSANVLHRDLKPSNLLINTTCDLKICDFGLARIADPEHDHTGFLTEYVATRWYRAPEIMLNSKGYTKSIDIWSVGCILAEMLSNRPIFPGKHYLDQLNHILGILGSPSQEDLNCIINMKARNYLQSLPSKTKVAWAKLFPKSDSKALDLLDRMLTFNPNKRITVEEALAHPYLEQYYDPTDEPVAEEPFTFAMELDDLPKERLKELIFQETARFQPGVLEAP

[35] = test system: HepG2; test: Induction of human HepG2 cells assessed as early apoptotic cells at 10 uM measured after 36 hrs by Annexin VFITC/PI assay; type: functional
[36] = molecular target: Mitogen-activated protein kinase 14 (Homo sapiens) (UniProt Q16539); test: Inhibition of p38-alpha (unknown origin) at 100 uM; summary of the method: as §2

Structure (SMILES): Oc1ccc(-c2nc(-c3ccc(F)cc3)c(-c3ccncc3)[nH]2)cc1
inhibition [13]: 106%

Structure (SMILES): CCc1ccc2oc(-c3ccc(NC(=O)Nc4cccc(Cl)c4)cc3Cl)cc(=O)c2c1
IC50 [7]: > 50 µM
IC50 [12]: 27.9 µM
IC50 [14]: 30.7 µM
cytotoxicity at 48 h, 50 µM [21]: 9.4%
cytotoxicity at 48 h, 50 µM [22]: 12.6%
cytotoxicity at 48 h, 100 µM [28]: 37.2%
cytotoxicity at 48 h, 100 µM [31]: 18%

Structure (SMILES): O=C(Nc1cccc(Cl)c1)Nc1ccc(-c2cc(=O)c3cc(F)ccc3o2)c(Cl)c1
IC50 [7]: > 50 µM
IC50 [12]: 24.2 µM
IC50 [14]: 31.7 µM
cytotoxicity at 48 h, 50 µM [21]: 20.1%
cytotoxicity at 48 h, 50 µM [22]: 26.8%
cytotoxicity at 48 h, 100 µM [28]: 54.2%
cytotoxicity at 48 h, 100 µM [31]: 57.7%

More lines, main results first:

inhibition [3]: Active
inhibition [4]: 65.6%
IC50 [7]: > 50 µM
inhibition [8]: Active
inhibition [11]: 67.4%
IC50 [12]: 28.7 µM
inhibition [13]: 13.5%
IC50 [14]: 8.3 µM
inhibition [30]: inactive
inhibition [32]: inactive
inhibition [34]: inactive
Structure (SMILES): CCc1ccc2oc(-c3ccc(NC(=O)Nc4ccc(Cl)cc4)cc3Cl)cc(=O)c2c1
Activity [1]: 1.2%
Activity [2]: 62.29%
Activity [5]: 9.38%
Activity [6]: 52.83%
Activity [9]: 0.44%
Activity [10]: 13.43%
Activity [15]: 52.83%
Activity [16]: 69.43%
Activity [17]: 9.14%
Activity [18]: 20.57%
Activity [19]: 0.27%
Activity [20]: 8.81%
cytotoxicity at 48 h, 50 µM [21]: 18.7%
cytotoxicity at 48 h, 50 µM [22]: 23.7%
Activity [23]: 0.55%
Activity [24]: 24.69%
Activity [25]: 19.92%
Activity [26]: 1.28%
Activity [27]: 21.77%
cytotoxicity at 48 h, 100 µM [28]: 28.3%
Activity [29]: 1.37%
cytotoxicity at 48 h, 100 µM [31]: 31.8%
Activity [33]: 1.22%
Activity [35]: 0.46%

IC50 [7]: > 50 µM
IC50 [12]: > 50 µM
IC50 [14]: > 50 µM
Structure (SMILES): CCc1ccc2oc(-c3ccc(NC(=O)Cc4ccc(F)cc4)cc3Cl)cc(=O)c2c1
cytotoxicity at 48 h, 50 µM [21]: 29.1%
cytotoxicity at 48 h, 50 µM [22]: 16.2%
cytotoxicity at 48 h, 100 µM [28]: 45.2%
cytotoxicity at 48 h, 100 µM [31]: 36.9%

inhibition [4]: 27%
inhibition [36]: 14.5%
Structure (SMILES): CCc1ccc2oc(-c3ccc(N)cc3Cl)cc(=O)c2c1

IC50 [7]: > 50 µM
IC50 [12]: > 50 µM
IC50 [14]: 19.8 µM
Structure (SMILES): CCc1ccc2oc(-c3ccc(NC(=O)Cc4cccc(F)c4)cc3Cl)cc(=O)c2c1
cytotoxicity at 48 h, 50 µM [21]: 20.4%
cytotoxicity at 48 h, 50 µM [22]: 22.4%
cytotoxicity at 48 h, 100 µM [28]: 44.6%
cytotoxicity at 48 h, 100 µM [31]: 27.4%
